Measurements taken from ChEMBL document CHEMBL1287740, “Synthesis and bio-evaluation of alkylaminoaryl phenyl cyclopropyl methanones as antitubercular and antimalarial agents” (Bioorg Med Chem, 2010).
In brackets after ≈: the same amount, converted by molar mass. Activity calls are given as the source filed them. The calls are words filed in the database; no cut-off is given here.

What was measured:
Plasmodium falciparum [1] = assay: Antimalarial activity against Plasmodium falciparum 3D7 assessed as maturation of schizonts after 24 to 32 hrs by microdilution method; format: functional
Procedure, shortened: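 P. falciparum 3D7 (chloroquine sensitive); twofold serial dilutions in complete RPMI 1640 from 10 mg/ml DMSO stocks, parasitized RBCs added (final hematocrit 3–4%, 1.0–2.0% parasitaemia, >95% rings). Incubated 24–32 h at 37 °C with 5% CO2. Thin smears stained with 15% Giemsa; schizont maturation scored against controls to give MIC.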

[2] = tested on: Mycobacterium tuberculosis; assay: Antimicrobial activity against Mycobacterium tuberculosis H37Rv after 30 days by agar microdilution method; format: functional
Procedure, shortened: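 Twofold dilutions of compound in DMSO incorporated into Middlebrook 7H10 medium with OADC supplement in slanted tubes, preincubated 37 °C for 24 h, then streaked with H37Rv harvested from L-J medium into 0.85% saline with 0.05% Tween-80 (5 × 10^5 bacilli per tube). Incubated at 37 °C; MIC = lowest concentration giving complete inhibition of colonies versus drug-free control.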

Plasmodium falciparum [3] = assay: Antimalarial activity against Plasmodium falciparum 3D7 assessed as radiolabeled hypoxanthine uptake after 48 hrs by scintillation counting; format: functional, organism-based; conditions: 3D7, 48 h
Procedure, shortened: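 Chloroquine-sensitive P. falciparum 3D7 asynchronous culture at 0.5% parasitaemia and 1.5% hematocrit, exposed to compounds for 24 h at 37 °C in CO2. Radiolabelled hypoxanthine (0.5 µCi/well) then added and incubation continued 48 h. Cells harvested onto filter paper, and radioactivity counted by scintillation β-counter. IC50 derived from hypoxanthine uptake.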

[4] = Cytotoxicity against african green monkey Vero cells after 72 hrs; format: cell-based; conditions: chlorocebus sabaeus
Procedure, shortened: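 Vero (C1008 monkey kidney) cells grown in MEM + 15% FBS, 5% CO2, 37 °C. Trypsinized cells at 1 × 10^5 cells/ml seeded and allowed to adhere overnight, then exposed to serial compound dilutions for 72 h. Resazurin added and fluorescence read after 4 h.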

[5] = Selectivity index, ratio of CC50 for african green monkey (Cercopithecus aethiops) Vero cells to IC50 for Plasmodium falciparum 3D7; format: functional
Procedure, shortened: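 Ratio of Vero CC50 (resazurin fluorescence after 72 h exposure) to P. falciparum 3D7 IC50 (radiolabelled hypoxanthine uptake; 24 h compound exposure, then 48 h with label).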

Mycolicibacterium aurum [6] = assay: Inhibition of type II fatty acid biosynthesis pathway in Mycobacterium aurum at 25 uM after 12 hrs by lacZ reporter assay relative to untreated control; format: functional
Procedure, shortened: (§1)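 Recombinant M. aurum lacZ reporter strains (kasA promoter or hsp60 promoter) grown in Sauton's medium with kanamycin at 37 °C to 0.5 OD600, diluted to 0.04–0.05 OD, equilibrated 2 h, then treated 12 h at 37 °C (10, 25, 50, 75 µM). Cells sonicated in PBS pH 7.2 and protein normalized by Bradford. β-gal measured with ONPG (4 mg/ml), 30 min at 37 °C, stopped with Na2CO3, OD 410 nm. Triplicates, relative to untreated control.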

Mycolicibacterium aurum [7] = assay: Inhibition of type II fatty acid biosynthesis pathway in Mycobacterium aurum at 50 uM after 12 hrs by lacZ reporter assay relative to untreated control; format: functional; procedure, shortened: as §1

Structure (SMILES)	MIC (Plasmodium falciparum [1]) [µg/mL]	MIC [2]	IC50 (Plasmodium falciparum [3]) [µg/mL]	CC50 at 72 h [4] [µg/mL]	Ratio CC50/IC50 [5]	inhibition at 25 µM (Mycolicibacterium aurum [6]) [%]	inhibition at 50 µM (Mycolicibacterium aurum [7]) [%]	inhibition (Mycolicibacterium aurum [6])
O=C(/C=C/c1ccc(Cl)cc1)c1ccc(NCc2ccco2)cc1	10 (≈ 29.6 µM)	12.5 µg/mL (≈ 37 µM)	0.76 (≈ 2.25 µM)	404 (≈ 1200 µM)	531.62	–	–	–
O=C(c1ccc(N2CCN(c3cccc(Cl)c3Cl)CC2)cc1)C1CC1c1ccc(Cl)cc1 (centres undefined)	50 (≈ 103 µM)	12.5 µg/mL (≈ 25.7 µM)	8.82 (≈ 18.2 µM)	383 (≈ 788 µM)	43.38	15.7	31.8	–
O=C(/C=C/c1ccc(Cl)cc1)c1ccc(N2CCOCC2)cc1	50 (≈ 153 µM)	6.25 µg/mL (≈ 19.1 µM)	4.86 (≈ 14.8 µM)	35.6 (≈ 109 µM)	7.33	47.1	42.9	–
CN1CCN(c2ccc(C(=O)/C=C/c3ccc(Cl)cc3)cc2)CC1	50 (≈ 147 µM)	3.12 µg/mL (≈ 9.15 µM)	11.8 (≈ 34.6 µM)	102 (≈ 301 µM)	8.69	13.6	14.7	–
CC(C)CCCC(C)Nc1ccc(C(=O)C2CC2c2ccc(Cl)cc2)cc1 (centres undefined)	–	> 12.5 µg/mL	–	–	–	17.5	27.4	–
CCCCCCCCCCCCCCCCNc1ccc(C(=O)C2CC2c2ccc(Cl)cc2)cc1 (centres undefined)	50 (≈ 101 µM)	Insoluble	4.57 (≈ 9.21 µM)	410 (≈ 826 µM)	89.68	36	36.7	–
CN1CCN(c2ccc(C(=O)C3CC3c3ccc(Cl)cc3)cc2)CC1 (centres undefined)	10 (≈ 28.2 µM)	6.25 µg/mL (≈ 17.6 µM)	0.54 (≈ 1.52 µM)	82.1 (≈ 231 µM)	151.96	–	0.17	inactive
O=C(c1ccc(NCCn2cncn2)cc1)C1CC1c1ccc(Cl)cc1 (centres undefined)	10 (≈ 27.3 µM)	12.5 µg/mL (≈ 34.1 µM)	3.41 (≈ 9.3 µM)	39.9 (≈ 109 µM)	11.7	17.9	30.1	–
COc1ccc(CNc2ccc(C(=O)C3CC3c3ccc(Cl)cc3)cc2)cc1OC (centres undefined)	10 (≈ 23.7 µM)	> 12.5 µg/mL	8 (≈ 19 µM)	422 (≈ 1000 µM)	52.73	–	–	–
CCCCN(CCCC)c1ccc(C(=O)C2CC2c2ccc(Cl)cc2)cc1 (centres undefined)	10 (≈ 26 µM)	12.5 µg/mL (≈ 32.6 µM)	0.73 (≈ 1.9 µM)	431 (≈ 1120 µM)	590.04	41.5	37.5	–
CN(C)c1ccc(C(=O)C2CC2c2ccc(Cl)cc2)cc1 (centres undefined)	10 (≈ 33.4 µM)	Insoluble	1.43 (≈ 4.77 µM)	344 (≈ 1150 µM)	240.4	–	–	–
COc1ccc(C2CC2C(=O)c2ccc(N3CCN(C)CC3)cc2)cc1OC (centres undefined)	50 (≈ 131 µM)	> 12.5 µg/mL	2.09 (≈ 5.49 µM)	77.8 (≈ 205 µM)	37.23	–	–	–
O=C(c1ccc(NCCn2ccnc2)cc1)C1CC1c1ccc(Cl)cc1 (centres undefined)	0.062 (≈ 0.169 µM)	6.25 µg/mL (≈ 17.1 µM)	0.035 (≈ 0.0957 µM)	243 (≈ 665 µM)	6948.57	48.6	50.2	–
CCCCCCCNc1ccc(C(=O)C2CC2c2ccc(OC)c(OC)c2)cc1 (centres undefined)	10 (≈ 25.3 µM)	> 12.5 µg/mL	2.24 (≈ 5.66 µM)	273 (≈ 689 µM)	121.67	–	–	–
O=C(c1ccc(NCCO)cc1)C1CC1c1ccc(Cl)cc1 (centres undefined)	2 (≈ 6.33 µM)	> 12.5 µg/mL	0.6 (≈ 1.9 µM)	305 (≈ 966 µM)	508.33	–	–	–
